Compounds with a hit are over-represented: about 12% of the library has one in this group of screens.
Lmaj promast: Leishmania major promastigote growth inhibition, primary screen; AID 1063, 2008; inhibition, % at 10 µM; hit rate 9% among 200,000; Leishmania major promastigotes, resazurin fluorescence viability; in the data active = inhibition above about 50%;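 note: promastigotes grown with compound for 44 hours at 28 °C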
ABCB1 inh: ABCB1 efflux pump inhibitors, primary screen, cell-based, multiplex, flow cytometry, ABCG2 counter-screen. ATP-dependent translocase ABCB1 (Homo sapiens), P08183. CCRF-Adr cells, JC-1 efflux. hit rate 0.067% among 190,000. inhibition, % at 6.6 µM. AID 1326, 2008; in the data active = inhibition above about 40%;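 note: 0% = vehicle and 100% = reference inhibitor; higher value means more JC-1 retained so stronger ABCB1 efflux block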
WT yeast gro inh: growth inhibition of WT strain, primary screen, mitochondrial fusion inhibitor project, WT and mutant strains, chemical genetic; inhibition, % at 10 µM; hit rate 2.1% among 190,000; mitochondrial fusion phenotypic screen; AID 1362, 2008; in the data active = inhibition above about 58%; tested in S. cerevisiae
RAM inhibit: inhibitors of the yeast RAM network, primary screen, dse1pr::URA3 reporter, 5-FOA selection; S. cerevisiae dse1pr::URA3 reporter, 5-FOA growth OD615, 2 d; analog-sensitive cbk1-as2 kinase mutant strain; inhibition, % at 50 µM; hit rate 1.8% among 190,000;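 active = inhibition above a set limit, 3 SD over mean compound inhibition, cut at about 8.4% in these data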;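 note: 0% = DMSO-only wells with no growth and 100% = 10 µM 1-NA-PP1 full growth; inhibition rescues growth on 5-FOA so higher OD means more RAM inhibition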
ABCG2 inh: ABCG2 efflux pump inhibitors, primary screen, multiplex with ABCB1, IgMXP3 cells, flow cytometry. Broad substrate specificity ATP-binding cassette transporter ABCG2 (Homo sapiens), Q9UNQ0. JC-1 efflux. inhibition, % at 6.6 µM. hit rate 0.1% among 190,000;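 active = inhibition above 80%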;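 note: 0% = DMSO and 100% = nicardipine control wells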
Target sequence (Q9UNQ0 whole entry, looked up): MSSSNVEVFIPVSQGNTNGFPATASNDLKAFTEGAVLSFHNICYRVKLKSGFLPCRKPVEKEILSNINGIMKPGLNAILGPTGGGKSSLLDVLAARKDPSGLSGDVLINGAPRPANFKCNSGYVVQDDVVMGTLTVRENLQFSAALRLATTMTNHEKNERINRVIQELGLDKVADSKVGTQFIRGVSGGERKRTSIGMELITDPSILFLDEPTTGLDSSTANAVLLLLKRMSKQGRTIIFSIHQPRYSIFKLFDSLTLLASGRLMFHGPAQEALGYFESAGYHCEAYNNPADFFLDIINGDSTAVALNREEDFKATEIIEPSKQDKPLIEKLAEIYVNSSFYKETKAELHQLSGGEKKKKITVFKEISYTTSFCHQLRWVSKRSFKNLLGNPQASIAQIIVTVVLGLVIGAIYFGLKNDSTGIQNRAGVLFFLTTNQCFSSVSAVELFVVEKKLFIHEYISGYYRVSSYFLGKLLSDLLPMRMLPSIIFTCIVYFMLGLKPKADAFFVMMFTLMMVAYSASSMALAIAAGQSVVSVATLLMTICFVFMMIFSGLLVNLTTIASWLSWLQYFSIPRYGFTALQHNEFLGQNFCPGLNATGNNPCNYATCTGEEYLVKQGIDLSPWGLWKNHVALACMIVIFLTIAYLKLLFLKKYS
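material = IgMXP3 (ABCG2) plus far-red-tagged CCRF-Adr (ABCB1) cells | amount = 3 million cells/mL, equal mix of both lines | also added = JC-1 transporter substrate | dosing = one concentration, 6.6 µM final | schedule = 10 min at 25 °C | measured by = flow cytometric JC-1 green MFI at 530 nm | read-out basis = percent efflux inhibition, scaled nicardipine 100% to DMSO 0%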
Numbers without * were called inactive; . = no result given.

SMILES | Lmaj promast | ABCB1 inh | WT yeast gro inh | RAM inhibit | ABCG2 inh
O=C(CCl)Nc1cccc(S(=O)(=O)N2CCCCCC2)c1 | 85* | 0 | -2 | 0 | -1
CN(C)CCCNS(=O)(=O)c1ccc(Oc2ncc(C(F)(F)F)cc2Cl)cc1 | 95* | 0 | 0 | 0 | 1
COc1ccc(C2C=C(C34CC5CC(CC(C5)C3)C4)NC(=S)N2)cc1 (configuration not stated) | 16 | 0 | 70* | 1 | -2
Cc1ccccc1Nc1nc(N)c2ccccc2n1 | 96* | 0 | 47 | 3 | 0
Cc1cc(C)c(S(=O)(=O)N2CCCOC2CNC(=O)C(=O)NCc2ccco2)c(C)c1 (configuration not stated) | 7 | 1 | -3 | 1 | 1
Cc1cccc2[nH]c3c(N4CCN(C(=O)c5ccco5)CC4)ncnc3c12 | 82* | 1 | 21 | 0 | 4
COc1ccc(NC(=O)N2CCCCC2c2cccnc2)cc1 (configuration not stated) | 85* | 0 | -10 | 0 | -1
COC(=O)/C(=C\c1ccc2c(c1)c1ccccc1n2C)NC(=O)c1ccccc1 | 63* | 0 | 18 | 8.6* | -1
CC(=O)c1cccc(NC(=O)c2ccc(Br)o2)c1 | 14 | 0 | 3 | 3 | 4
CC(C)c1ccc2[nH]c(O)c(N=NC(=S)NCCc3ccccc3)c2c1 | 4 | 1 | -6 | 8 | 7
O=C1NC2(CCCCC2)C(=O)N1CCS(=O)(=O)Oc1ccc(Br)cc1 | 7 | 1 | -1 | 8.8* | 2
S=C(NCCc1ccccc1)NCc1cccs1 | 79* | -1 | -10 | 0 | 1
C/C(CC(=O)Nc1ccc(Cl)c(C(F)(F)F)c1)=N\NC(N)=S | 97* | 1 | -21 | 2 | 6
O=C(Nc1cccc(NC(=O)c2ccc(-c3ccc(Br)cc3)o2)c1)c1ccccc1 | 4 | 0 | 7 | 0 | -1
Cc1ccc(-c2c[n+](CC(=O)N3c4ccccc4Sc4ccccc43)c3n2CCC3)cc1 | 96* | 0 | 2 | 0 | 0
COc1cccc(/C=N/NC(=O)c2ccccc2N(Cc2ccccc2)S(=O)(=O)c2ccccc2)c1OC | 91* | 17 | -5 | 0 | 16
O=C1CC(/C=C/c2ccccc2)(C(=O)NC2CCCC2)N1c1ccc(S(=O)(=O)N2CCCC2)cc1 (configuration not stated) | 39 | 2 | -5 | 2 | 7
COc1ccc(O)c(/C=N/NC(=S)Nc2cccc(S(=O)(=O)N(C)C)c2)c1 | 99* | 0 | 5 | 3 | -1
COc1ccc(CCNC(=O)Cn2cc(C(F)(F)F)cc(Cl)c2=O)cc1 | -7 | 0 | 8 | 2 | 4
COc1ccc(C2C(C(=O)N3CCN(C)CC3)c3cc(OC)c(OC)cc3C(=O)N2C)cc1 (configuration not stated) | 0 | 0 | -15 | -1 | -1
Cc1ccc(CNC(=O)Cn2cccc2C(=O)c2ccccc2C)cc1 | 6 | 0 | -1 | 5 | -1
C=CCn1c(SCC(=O)Nc2cccc(OC)c2)nnc1-c1cccnc1 | -3 | 0 | 11 | 0 | -1
CCOC(=O)c1ccc(S(=O)(=O)N2CCN(C3CCCC3)CC2)cc1 | 90* | 0 | -10 | -1 | 1
CCCNC(=O)NC(=O)COC(=O)c1cccc(NS(=O)(=O)c2ccc(F)c(F)c2)c1 | 55* | 1 | 11 | 4 | 11
Cc1ccc(CN2CCN(CC(=O)N=Nc3c(O)[nH]c4ccccc34)CC2)cc1 | 100* | 0 | -12 | 2 | 1
SMILES | Lmaj promast | ABCB1 inh | WT yeast gro inh | RAM inhibit | ABCG2 inh
Cc1ccc(C(C[N+](=O)[O-])c2c(-c3ccccc3O)[nH][nH]c2=O)cc1 (configuration not stated) | 100* | 0 | 9 | 0 | 0
Cc1nnc(SCc2cc(=O)[nH]c(/N=C(\N)Nc3ccccc3Sc3ccccc3)n2)s1 | -1 | 7 | 4 | 9.0* | 5
CCOC(=O)C1CCN(S(=O)(=O)c2ccc(Cl)cc2OC)CC1 | -1 | 0 | -1 | 1 | 0
O=C(Cc1cccs1)Nc1ccc(S(=O)(=O)Nc2ncccn2)cc1 | 1 | -1 | -1 | 3 | -8
CCOC(=O)c1ccc2c(c1)N(CC#N)C(=O)C(C)(C)O2 | 1 | 0 | 11 | 1 | 2
O=C1N(Cc2cccc(Cl)c2)C[C@@H]2C[C@@H](c3cccc4ncccc34)N3CCC[C@@]123 | 100* | 4 | 9 | 0 | 2
COc1ccc(/C=C(/C#N)C(=O)Nc2ccccc2C)cc1C(=O)O | 59* | . | 10 | 5 | 5
O=C(CNC(=S)N(Cc1ccccc1)Cc1cccnc1)NC1CCCCC1 | 21 | 2 | 13 | 0 | 3
CCN(CC)C(=O)Cn1cc(C(=O)C(=O)N2CC=C(c3ccccc3)CC2)c2ccccc21 | -2 | 2 | -9 | 2 | 9
CCCCC(CC)CN1C(=O)/C(=C/c2ccncc2)SC1=S (configuration not stated) | 97* | 0 | 25 | -1 | 0
O=C(CNCC1CCCCC1)Nc1cccc(S(=O)(=O)N2CCOCC2)c1 | 79* | 1 | -6 | -1 | 3
CS(=O)(=O)N1CCC(C(=O)N2CCN(c3ccc(F)cc3)CC2)CC1 | -9 | 1 | 5 | 0 | 3
NNc1nc2cccnc2n(CCNc2ncc(C(F)(F)F)cc2Cl)c1=O | -7 | 0 | -7 | 1 | 1
Cc1cc2c(cc1C)CSC(c1ccc3ccccc3c1O)SC2 | -11 | 0 | 27 | 4 | 0
Cc1cc2nc(-c3ccc(SCC(=O)N4CCN(C(=O)c5ccco5)CC4)nc3)[nH]c2cc1C | 17 | 0 | 15 | 2 | 0
O=C(CN1CCCCC1)Nc1ccccc1-c1ccccc1 | 7 | 0 | -1 | 2 | 3
Cc1cc(C)nc(SCCC(=O)Nc2ccccc2Cl)n1 | 12 | 0 | -6 | 0 | -1
COc1ccc(-c2oc3ncnc(NCCCN4CCOCC4)c3c2-c2ccc(OC)cc2)cc1 | 75* | 3 | 7 | 2 | 2
COCC1CCCCN1Cc1cn[nH]c1-c1ccc2cc(OC)ccc2c1 (configuration not stated) | 0 | -2 | 2 | 3 | 1
Cc1cc(C)nc(N(C#N)Cc2cccc3ccccc23)n1 | 6 | 1 | 10 | 5 | 8
Clc1cc(Br)ccc1OCCOCCN1CCOCC1 | 96* | 0 | 9 | 1 | 0
COc1ccc(Cl)cc1NC(=O)c1cc(-c2ccccc2O)n[nH]1 | -10 | -1 | 2 | 5 | 6
CS(=O)(=O)c1nc(S(=O)(=O)c2ccc(Cl)cc2)c(NCc2ccccn2)s1 | 6 | 4 | -3 | 7 | 5
Cc1nn(CC(=O)Nc2cccc(S(N)(=O)=O)c2)c(C)c1[N+](=O)[O-] | 63* | -1 | 14 | 0 | -6
C#CCOCCOCCOCCNc1nc(N2CCN(C(=O)[C@H](CCCCN)n3cc([C@@H](N)CO)nn3)CC2)nc(N2CCN(C(=O)[C@H](Cc3cc4ccccc4[nH]3)n3cc([C@@H](N)CC(C)C)nn3)CC2)n1 | 0 | 0 | -9 | 1 | 0

Screening results: PubChem BioAssay, several laboratories
